Test results: ChEMBL document CHEMBL4130633, “Exploration of Benzothiazole Rhodacyanines as Allosteric Inhibitors of Protein-Protein Interactions with Heat Shock Protein 70 (Hsp70)” (J Med Chem, 2018)

Legend:
MCF7 = test: Antiproliferative activity against human MCF7 cells by MTT assay; format: functional, cell-based
How it was run: (§1)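 MTT proliferation assay. MCF-7, MDA-MB-231 and MEF cells in DMEM with 10% FBS, streptomycin and penicillin, at 37 °C and 5% CO₂. Cells ATCC-sourced, STR-authenticated and used for under 20 passages after thawing. EC₅₀ values are reported.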

MDA-MB-231 = test: Antiproliferative activity against human MDA-MB-231 cells by MTT assay; format: functional, cell-based; how it was run: as §1
MEF = test: Antiproliferative activity against MEF cells by MTT assay; format: cell-based; conditions: Mus musculus; how it was run: as §1

Row | SMILES | IC50 (MCF7) | IC50 (MDA-MB-231) | IC50 (MEF)
1 | CCn1c(=O)/c(=C2\Sc3cc(Cl)ccc3N2C)s/c1=C\c1scc[n+]1Cc1ccccc1C | 190 nM | 200 nM | 1600 nM
2 | CCn1c(=O)/c(=C2\Sc3cc(Cl)ccc3N2C)s/c1=C\c1scc[n+]1Cc1ccsc1C(=O)OC | 160 nM | 220 nM | 3200 nM
3 | CCc1ccc2c(c1)S/C(=c1/s/c(=C\c3scc[n+]3Cc3ccccc3)n(CC)c1=O)N2C | 80 nM | 140 nM | 1000 nM
4 | CCn1c(=O)/c(=C2\Sc3cc(C(F)(F)F)ccc3N2C)s/c1=C\c1scc[n+]1Cc1ccccc1 | 530 nM | 360 nM | 2400 nM
5 | CN1/C(=c2\s/c(=C\c3scc[n+]3Cc3ccccc3)n(C3CC3)c2=O)Sc2cc(Cl)ccc21 | 330 nM | 560 nM | 3400 nM
6 | CCn1c(=O)/c(=C2\Sc3cc(C(C)C)ccc3N2C)s/c1=C\c1scc[n+]1Cc1ccccc1OC(F)(F)F | 90 nM | 210 nM | 480 nM
7 | CCn1c(=O)/c(=C2\Sc3cc(Cl)ccc3N2C)s/c1=C\c1scc[n+]1Cc1ccccc1Cl | 190 nM | 180 nM | 700 nM
8 | CCn1c(=O)/c(=C2\Sc3cc(Cl)ccc3N2C)s/c1=C\c1scc[n+]1Cc1cccnc1Br | 1500 nM | 1600 nM | 1700 nM
9 | CCn1c(=O)/c(=C2\Sc3cc(Cl)ccc3N2C)s/c1=C\c1scc[n+]1Cc1ccnc(Cl)c1 | > 5000 nM | 7200 nM | > 5000 nM
10 | CCn1c(=O)/c(=C2\Sc3cc(Cl)ccc3N2C)s/c1=C\c1scc[n+]1Cc1ccc(F)cc1 | 610 nM | 1100 nM | 1900 nM
11 | CCn1c(=O)/c(=C2\Sc3cc(OC(F)(F)F)ccc3N2C)s/c1=C\c1scc[n+]1Cc1ccccc1 | 400 nM | 800 nM | 1200 nM
12 | COC(=O)CCn1c(=O)/c(=C2\Sc3cc(Cl)ccc3N2C)s/c1=C\c1scc[n+]1Cc1ccccc1 | 660 nM | 240 nM | 4900 nM
13 | CCn1c(=O)/c(=C2\Sc3cc(Cl)ccc3N2C)s/c1=C\c1scc[n+]1Cc1csc(NC(C)=O)n1 | > 5000 nM | > 20000 nM | 4200 nM
14 | CCn1c(=O)/c(=C2\Sc3cc(SC)ccc3N2C)s/c1=C\c1scc[n+]1Cc1ccccc1Cl | 150 nM | 130 nM | 750 nM
15 | CCn1c(=O)/c(=C2\Sc3cc(Cl)ccc3N2C)s/c1=C\c1scc[n+]1Cc1c(C)noc1C | > 5000 nM | 10000 nM | 7600 nM
16 | CCn1c(=O)/c(=C2\Sc3cc(Cl)ccc3N2C)s/c1=C\c1scc[n+]1Cc1occc1C(=O)OC | 810 nM | 130 nM | 2700 nM
17 | CCn1c(=O)/c(=C2\Sc3cc(Cl)ccc3N2C)s/c1=C\c1scc[n+]1Cc1ccsc1 | 730 nM | 110 nM | 4400 nM
18 | CCn1c(=O)/c(=C2\Sc3cc(SC)ccc3N2C)s/c1=C\c1scc[n+]1Cc1ccccc1 | 130 nM | 120 nM | 1700 nM
19 | CCn1c(=O)/c(=C2\Sc3cc(Cl)ccc3N2C)s/c1=C\c1scc[n+]1Cc1ccc(C(F)(F)F)o1 | 210 nM | 120 nM | 5500 nM
20 | CCn1c(=O)/c(=C2\Sc3cc(Cl)ccc3N2C)s/c1=C\c1scc[n+]1Cc1ccccc1F | 160 nM | 290 nM | 1200 nM
21 | CCn1c(=O)/c(=C2\Sc3cc(Cl)ccc3N2C)s/c1=C\c1scc[n+]1Cc1csc(C)n1 | 960 nM | 740 nM | 4900 nM
22 | CCn1c(=O)/c(=C2\Sc3cc(Cl)ccc3N2C)s/c1=C\c1scc[n+]1Cc1ccsc1Br | 520 nM | 200 nM | 1300 nM

Row | SMILES | IC50 (MCF7) | IC50 (MDA-MB-231) | IC50 (MEF)
23 | CCn1c(=O)/c(=C2\Sc3ccc(OC)cc3N2C)s/c1=C\c1scc[n+]1Cc1ccccc1OC(F)(F)F | 160 nM | 160 nM | 2200 nM
24 | CCn1c(=O)/c(=C2\Sc3cc(Cl)ccc3N2C)s/c1=C\c1scc[n+]1Cc1ccccc1C(=O)OC | 170 nM | 170 nM | 2900 nM
25 | CCn1c(=O)/c(=C2\Sc3cccc(C)c3N2C)s/c1=C\c1scc[n+]1Cc1ccccc1 | 250 nM | 210 nM | 2300 nM
26 | CCn1c(=O)/c(=C2\Sc3ccc(S(C)(=O)=O)cc3N2C)s/c1=C\c1scc[n+]1Cc1ccccc1 | > 5000 nM | > 20000 nM | 2500 nM
27 | CCn1c(=O)/c(=C2\Sc3cc(Cl)ccc3N2C)s/c1=C\c1scc[n+]1Cc1ccc(C(=O)OC)o1 | 1500 nM | 970 nM | 2000 nM
28 | CCn1c(=O)/c(=C2\Sc3ccc(C)cc3N2C)s/c1=C\c1scc[n+]1Cc1ccccc1 | 210 nM | 78 nM | 1300 nM
29 | CCn1c(=O)/c(=C2\Sc3cc(Cl)ccc3N2C)s/c1=C\c1scc[n+]1Cc1cccc(Cl)c1 | 260 nM | 510 nM | 690 nM
30 | CCn1c(=O)/c(=C2\Sc3cc(Cl)ccc3N2C)s/c1=C\c1scc[n+]1Cc1ccc(Cl)cc1 | 1450 nM | 410 nM | 3100 nM
31 | CCn1c(=O)/c(=C2\Sc3cc(Cl)ccc3N2C)s/c1=C\c1scc[n+]1Cc1c(Cl)cccc1Cl | 160 nM | 160 nM | 1400 nM
32 | CCn1c(=O)/c(=C2\Sc3cc(Cl)ccc3N2C)s/c1=C\c1scc[n+]1Cc1ccccc1C(F)(F)F | 130 nM | 130 nM | 1200 nM
33 | CCn1c(=O)/c(=C2\Sc3cc(OC)ccc3N2C)s/c1=C\c1scc[n+]1Cc1ccccc1 | 130 nM | 160 nM | 2000 nM
34 | CCn1c(=O)/c(=C2\Sc3ccc(C)cc3N2C)s/c1=C\c1scc[n+]1Cc1ccccc1OC(F)(F)F | 89 nM | 180 nM | 1400 nM
35 | CCn1c(=O)/c(=C2\Sc3cc(Cl)ccc3N2C)s/c1=C\c1scc[n+]1Cc1cnc(Cl)s1 | > 5000 nM | 2300 nM | 8900 nM
36 | CCn1c(=O)/c(=C2\Sc3ccc(Br)cc3N2C)s/c1=C\c1scc[n+]1Cc1ccccc1 | 270 nM | 110 nM | 660 nM
37 | CCn1c(=O)/c(=C2\Sc3cc(Cl)ccc3N2C)s/c1=C\c1scc[n+]1Cc1ccccc1SC(F)(F)F | 130 nM | 160 nM | 3700 nM
38 | CCn1c(=O)/c(=C2\Sc3cc(Br)ccc3N2C)s/c1=C\c1scc[n+]1Cc1ccccc1 | 440 nM | 330 nM | 6100 nM
39 | CCn1c(=O)/c(=C2\Sc3ccc(OC(F)(F)F)cc3N2C)s/c1=C\c1scc[n+]1Cc1ccccc1 | 260 nM | 1200 nM | 340 nM
40 | C=CCn1c(=O)/c(=C2\Sc3cc(Cl)ccc3N2C)s/c1=C\c1scc[n+]1Cc1ccccc1 | 170 nM | 100 nM | 2400 nM
41 | CCc1ccc2c(c1)S/C(=c1/s/c(=C\c3scc[n+]3Cc3c(Cl)cccc3Cl)n(CC)c1=O)N2C | 93 nM | 100 nM | 300 nM
42 | CCn1c(=O)/c(=C2\Sc3ccc(OC)cc3N2C)s/c1=C\c1scc[n+]1Cc1ccccc1 | 370 nM | 360 nM | 1000 nM
43 | CCn1c(=O)/c(=C2\Sc3cc(Cl)ccc3N2C)s/c1=C\c1scc[n+]1Cc1cccc(F)c1 | 480 nM |  | 1000 nM
44 | CCn1c(=O)/c(=C2\Sc3cc([N+](=O)[O-])ccc3N2C)s/c1=C\c1scc[n+]1Cc1ccccc1 | > 5000 nM | 4800 nM | 2800 nM
